From ChEMBL document CHEMBL3861959, “Synthesis and antiproliferative evaluation of novel 2-(4H-1,2,4-triazole-3-ylthio)acetamide derivatives as inducers of apoptosis in cancer cells” (Eur J Med Chem, 2016)
The source made the active and inactive calls. The rule behind the calls is not given here.

How the values were obtained:
[1] = Induction of apoptosis in human K562 cells assessed as upregulation of caspase-3 levels using DEVD-pNA substrate after 72 hrs by ELISA; type: functional, cell-based
In short: (§1)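 Supernatant protein measured by Bradford. 200 µg protein incubated with pNA substrate (DEVD-pNA for caspase-3) using a colorimetric kit. Data given as mean ± SD; one-way ANOVA with Tukey test, p < 0.05.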

[2] = tested on: K562; assay: Disruption of mitochondrial membrane potential in human K562 cells after 72 hrs by JC1 staining-based assay; type: functional, cell-based
In short: (§2)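 Cells seeded and treated with 10, 20 and 50 µM compound. Cells pelleted at 600 × g, resuspended in JC-1 dye, and incubated at 37 °C in 5% CO2 for 15 min. Green monomers mark disrupted membrane potential; orange aggregates mark intact potential.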

[3] = tested on: K562; assay: Induction of apoptosis in human K562 cells assessed as downregulation of Bcl-2 levels after 72 hrs by […]; type: functional, cell-based
[4] = Cytotoxicity against human NCI-H460 cells assessed as cell growth at 10^-5 M after 48 hrs by SRB assay relative to control; type: functional; details: NCI-H460, 48 h, read-out: Activity
In short: (§3)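 NCI single-dose primary screen run under the US NCI protocol. Compounds tested at 10 µM across the 60-cell-line panel, with growth percent reported for each line.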

[5] = Selectivity index, ratio of CC50 for human MT4 cells to EC50 for HIV1 3B; type: toxicity, cell-based; details: read-out: Ratio CC50/EC50
In short: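 HIV-1 IIIB and HIV-2 ROD tested in MT-4 cells by MTT. Serial fivefold dilutions of compound added to triplicate mock- and virus-infected wells. MT-4 cells at 6 × 10^5 cells/mL. Absorbance read at 540/690 nm; median OD of three wells used. CC50 is the concentration reducing mock-infected OD540 by 50%. […]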

[6] = Cytotoxicity against human A549 cells assessed as cell growth at 10^-5 M after 48 hrs by SRB assay relative to control; type: functional; details: A549, 48 h, read-out: Activity; in short: as §3
[7] = Cytotoxicity against human RXF393 cells assessed as cell growth at 10^-5 M after 48 hrs by SRB assay relative to control; type: functional; details: RXF 393, 48 h, read-out: Activity; in short: as §3
[8] = (§4) Cytotoxicity against human K562 cells assessed as decrease in cell proliferation after 48 hrs by MTT assay; type: functional, cell-based; details: K562, 48 h
In short: (§5)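 MTT viability assay in A549, K562 and PC-3 cells. Media carried 10% FBS, 1% L-glutamine and penicillin/streptomycin, at 37 °C in 5% CO2. Cells seeded and left overnight, then exposed to 5–100 µM compound for 48 h. MTT added to 0.5 mg/ml final for 4 h, medium removed, and SDS buffer added. Data given as mean ± SD, analysed by ANOVA/Tukey.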

[9] = tested on: K562; assay: as §4; type: functional, cell-based; in short: as §5
[10] = tested on: PC-3; assay: Induction of apoptosis in human PC3 cells assessed as downregulation of Bcl-2 levels by […]; type: functional, cell-based
[11] = Cytotoxicity against human PC3 cells assessed as decrease in cell proliferation after 48 hrs by MTT assay; type: functional, cell-based; details: PC-3, 48 h; in short: as §5
[12] = tested on: PC-3; assay: Disruption of mitochondrial membrane potential in human PC3 cells at 10 to 50 uM after 72 hrs by JC1 staining-based assay; type: functional, cell-based; in short: as §2
[13] = Induction of apoptosis in human PC3 cells assessed as upregulation of caspase-3 levels using DEVD-pNA substrate by ELISA; type: functional, cell-based; details: PC-3; in short: as §1
[14] = tested on: A549; assay: Disruption of mitochondrial membrane potential in human A549 cells after 72 hrs by JC1 staining-based assay; type: functional, cell-based; in short: as §2
[15] = Cytotoxicity against human A549 cells assessed as decrease in cell proliferation after 48 hrs by MTT assay; type: functional, cell-based; details: A549, 48 h; in short: as §5
[16] = Induction of apoptosis in human A549 cells assessed as upregulation of caspase-8 levels at 50 uM using IETD-pNA substrate by ELISA; type: functional, cell-based
[17] = Induction of apoptosis in human A549 cells assessed as upregulation of caspase-3 levels using DEVD-pNA substrate by ELISA; type: functional, cell-based; in short: as §1
[18] = tested on: A549; assay: Induction of apoptosis in human A549 cells assessed as downregulation of Bcl-2 levels by […]; type: functional, cell-based

Row | SMILES | Activity [1] | Activity [2] | Activity [3] | growth at 10 µM [4] | selectivity ratio [5] | growth at 10 µM [6] | growth at 10 µM [7] | IC50 [8] | Activity [9] | Activity [10] | IC50 [11] | Activity [12] | Activity [13] | Activity [14] | IC50 [15] | Activity [16] | Activity [17] | Activity [18]
1 | CC(=O)Nc1ccc(OCc2nnc(SCC(=O)Nc3ccc(Br)cc3)n2Cc2ccccc2)cc1 | Dose-dependent effect | Dose-dependent effect | Dose-dependent effect | 74.3% | ≤ 1 | 78.5% | 101% | 7.71 µM | Dose-dependent effect |  |  |  |  |  |  |  |  | 
2 | Cc1ccc(C(C)C)c(OCc2nnc(SCC(=O)Nc3ccc(S(N)(=O)=O)cc3)n2Cc2ccccc2)c1 |  |  |  | 76.4% | < 1 | 50.6% | 70.6% |  |  | Dose-dependent effect | 5.96 µM | Active | Dose-dependent effect |  |  |  |  | 
3 | Cc1ccc(C(C)C)c(OCc2nnc(SCC(=O)Nc3ccc(Cl)cc3)n2Cc2ccccc2)c1 |  |  |  | 17.7% | < 1 | 27.9% | 101% |  |  |  |  |  |  | Dose-dependent effect | 7.9 µM | Active | Dose-dependent effect | Dose-dependent effect
